Assay outcomes (PubChem BioAssay)
The list is not random: actives were taken first. Their share in the collection is about 9.6%.
HCT116 PTEN-null = growth suppression of PTEN-null HCT116, primary screen, cell-based, CellTiter-Glo | HCT116 PTEN-null viability, 60 h; active compounds read low | viability, % at 10 µM | 140,000 tested, 1.2% active | AID 827, 2007;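 active = viability at or below a set limit, 4 SD under the median of all tested compounds, cut at about 3.7% in these data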;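 also: PTEN knockout HCT116 line with beta catenin targeted HCT116 as companion control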
L major viab = Leishmania major promastigote growth inhibition, primary screen. Leishmania major promastigotes, resazurin fluorescence viability. inhibition, % at 10 µM. 200,000 tested, 9% active. AID 1063, 2008; in the data active = inhibition above about 50%;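 also: promastigotes grown with compound for 44 hours at 28 °C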
TNAP act hi DEA = TNAP activators at high phosphate acceptor level, primary screen, biochemical, luminescence, uHTS. 200,000 tested, under 10 active. Alkaline phosphatase, tissue-nonspecific isozyme (Homo sapiens), P05186. purified TNAP, CDP-star luminescence, 1 M DEA, 30 min; active compounds read high; 0 = EDTA background, 1 = DMSO-only activity. activation factor at 20 µM;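 active = activation factor at least 2 at 20 µM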
Target sequence (P05186 whole entry, looked up): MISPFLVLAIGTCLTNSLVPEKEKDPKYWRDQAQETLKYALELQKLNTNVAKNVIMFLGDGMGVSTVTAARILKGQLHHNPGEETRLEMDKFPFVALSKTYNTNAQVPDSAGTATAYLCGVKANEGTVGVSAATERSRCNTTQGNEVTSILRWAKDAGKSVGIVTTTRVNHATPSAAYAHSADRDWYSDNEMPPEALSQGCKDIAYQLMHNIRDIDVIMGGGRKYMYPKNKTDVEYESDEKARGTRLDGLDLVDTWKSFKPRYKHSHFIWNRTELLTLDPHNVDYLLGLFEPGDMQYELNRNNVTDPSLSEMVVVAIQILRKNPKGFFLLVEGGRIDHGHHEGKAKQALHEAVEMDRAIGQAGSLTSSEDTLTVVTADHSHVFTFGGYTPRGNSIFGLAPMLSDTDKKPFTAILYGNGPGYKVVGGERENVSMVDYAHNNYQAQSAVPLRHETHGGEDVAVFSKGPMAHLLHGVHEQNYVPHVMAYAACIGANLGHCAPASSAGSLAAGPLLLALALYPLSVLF
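Assay system: human TNAP; Input: enzyme diluted 1/800 final; Reagent: CDP-star luminogenic substrate at 100 µM final; Timing: 30 min, room temperature; Signal: luminescence; Evaluation: TNAP activation factor scaled between EDTA and DMSO control wells.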
TNAP inh hi DEA = human TNAP enzyme inhibitors, primary screen, biochemical, luminescent, high phosphate acceptor level, uHTS | Alkaline phosphatase, tissue-nonspecific isozyme (Homo sapiens), P05186 | purified TNAP, CDP-star luminescence, 1 M DEA | inhibition, % at 20 µM | 200,000 tested, 0.03% active | AID 1135, 2008;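 active = over 50% inhibition of tissue-nonspecific alkaline phosphatase at 20 µM in the single-dose screen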;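 also: plate controls were DMSO wells for no effect and EDTA-quenched wells as full inhibition for full effect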
bCat KO growth = primary screen for growth suppressors in beta-catenin knockout HCT116 cells (colon tumor, human) | 140,000 tested, 1.5% active | viability, % at 10 µM | HCT116 beta-catenin knockout viability, CellTiter-Glo, 60 h; active compounds read low;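 active = viability at or under a set limit, the compound median less 4 SD, cut at about 6% in these data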;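 also: 0% = Hyamine 1622 control at 20 µM and 100% = untreated cell control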
TNAP inh no acc = human TNAP enzyme inhibitors, primary screen, biochemical, luminescent, no phosphate acceptor, uHTS; Alkaline phosphatase, tissue-nonspecific isozyme (Homo sapiens), P05186; purified TNAP, CDP-star luminescence, 30 min; inhibition, % at 20 µM; 200,000 tested, 0.26% active; AID 1012, 2008;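 active = tissue-nonspecific alkaline phosphatase inhibition above about 50% at 20 µM in the single-dose screen, limit read from the data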;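 also: 0% = DMSO negative control and 100% = EDTA positive control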
The depositor's hits bear a star; / = not tested or not shown.

SMILES | HCT116 PTEN-null | L major viab | TNAP act hi DEA | TNAP inh hi DEA | bCat KO growth | TNAP inh no acc
COc1cc(C(=O)NNC2=CC(=O)CC(C)(C)C2)cc(OC)c1OC | 91 | -4 | 1 | 0 | 98 | -2
COC(=O)N/N=C/c1cn(Cc2ccc(Cl)cc2Cl)c2ccccc12 | 66 | 11 | 1 | -2 | 75 | -7
Cc1ccc(S(=O)(=O)N(C)CCCC(=O)Nc2cccc3ccccc23)cc1 | 63 | 1 | 1.1 | -7 | 65 | -6
CC(C)[C@H](NS(=O)(=O)c1ccc2c(c1)OCCO2)C(=O)OCC(=O)Nc1ccccc1Cl | 92 | 66* | 1 | -1 | 96 | -10
CCOc1c2ccc(C(=O)NCC34CC5CC(CC(C5)C3)C4)cc2nn1CC | 73 | 86* | 1.1 | -7 | 72 | -8
O=C1/C(=C/c2cccnc2)CCc2c1[nH]c1ccccc21 | / | 47 | 1 | -3 | / | -1
CCCCCCCCCC(=O)N/N=C(\C)c1cccnc1 | 94 | 1 | 1 | -3 | 91 | -1
O=C(CCc1ccc(S(=O)(=O)NCCc2ccccc2)cc1)N1CCN(Cc2ccc3c(c2)OCO3)CC1 | 54 | 78* | 1.1 | -9 | 57 | 4
O=C(C1CC1)N1CCC(c2nc(-c3ccc(S(=O)(=O)N4CCCC4)cc3)no2)CC1 | 72 | 53* | 1 | -4 | 97 | -11
O=S(=O)(Cc1ccccc1)N1CCN(C2Cc3ccccc3C2)CC1 | 98 | 52* | 1 | 0 | 94 | -6
COc1cccc(NC(=O)Nc2ccccc2C(N)=O)c1 | / | -3 | 1.1 | -5 | / | -8
CCOC(=O)c1c(NC(=O)CSc2ncnc3ccccc23)sc(C(C)=O)c1C | 64 | 80* | 1 | 1 | 61 | -4
Cn1c(=O)c2c(nc(-n3ccnc3)n2Cc2ccccc2)n(C)c1=O | 112 | 8 | 1 | -4 | 100 | -4
Cc1ccc(C#CC[N+]2(CC#Cc3ccc(C)cc3)CCCCC2)cc1 | 4 | 100* | 1.1 | -6 | 7 | -22
COc1cc(NC(=O)CN(C)C2CCCCC2)c(C)cc1[N+](=O)[O-] | 86 | 3 | 1 | -3 | 84 | -12
CCNc1nc(NCC)nc(Oc2ccc(OCc3ccccc3)nn2)n1 | / | -4 | 1.1 | -7 | / | -10
CCC(=C(c1ccc(OC)cc1)c1ccc(OC)cc1)c1cn(CC(O)CN2CCN(C)CC2)c2ccccc12 (stereo not given) | 1.7* | 100* | 1 | -2 | 2.1* | -3
CSc1ccc(C(=S)N2CCN(C(c3ccccc3)c3ccccc3)CC2)cc1 | 78 | 28 | 1.1 | -6 | 86 | -14
C=CCn1c(SCC(=O)Nc2cc(C)on2)nc2sc3c(c2c1=O)CCCC3 | 67 | 1 | 1 | 0 | 75 | -6
CC(OC(=O)C1CCN(S(=O)(=O)c2ccc(Cl)cc2)CC1)C(=O)N1CCc2ccccc21 (stereo not given) | 102 | 98* | 1 | -2 | 95 | 4
CN(Cc1ccccc1)C(=O)c1ccccc1-c1ccccc1 | / | 13 | 1 | -3 | / | -14
O=[N+]([O-])c1nn(-c2ccc3c(c2)OCCO3)n(O)c1=NCc1ccc(F)cc1 | 86 | 97* | 0.9 | 6 | 87 | -3
C=C(C)C1CC=C(C)/C(=N/NC(=O)CNc2ccc(OCC)cc2)C1 (stereo not given) | 70 | 100* | 1 | -5 | 57 | -7
Cc1ccc(C)n1-c1ccccc1N1CCCCC1 | / | 0 | 1 | -4 | / | -18
CN1CCN(Cc2ccc(Sc3ccc(Cl)cc3)c([N+](=O)[O-])c2)CC1 | / | 100* | 1 | -2 | / | -1
CCOC(=O)C1CCN(c2ncnc3c2[nH]c2cccc(OC)c23)CC1 | 84 | 73* | 1 | -3 | 89 | -7
Cc1cc([N+](=O)[O-])nn1CCC(=O)Nc1nccs1 | / | -6 | 1 | -1 | / | -4
